In experiment [1] the test system is Staphylococcus aureus. The experiment in a line: Antibacterial activity against ciprofloxacin-resistant Staphylococcus aureus by agar microdilution method. The class given is functional. A digest of the protocol: (§1)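 MIC by agar microdilution following NCCLS standards; strains drawn from the PLIVA Research Institute culture collection. MIC reported in μg/mL.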

For experiment [2], the system named is Staphylococcus aureus. The experiment in a line: Antibacterial activity against erythromycin-susceptible Staphylococcus aureus by agar microdilution method. It counts as functional. In short, it runs like this:
(§2)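 Agar microdilution MIC per NCCLS standards against strains from the Pliva Research Institute culture collection; values in µg/mL. Panel included erythromycin-susceptible strains and strains with inducible or constitutive MLS resistance.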

Experiment [3] deals with Staphylococcus aureus. The experiment in a line: Antibacterial activity against Staphylococcus aureus with inducible resistance to MLS by agar microdilution method. The class given is functional. In short, it runs like this:
as §1

For experiment [4], the system named is Staphylococcus aureus. The experiment in a line: Antibacterial activity against constitutive MLS resistant Staphylococcus aureus by agar microdilution method. The class given is functional. In short, it runs like this:
as §1

The subject of experiment [5] is Staphylococcus aureus. The experiment in a line: Antibacterial activity against efflux mediated macrolide resistant Staphylococcus aureus by agar microdilution method. The class given is functional. In short, it runs like this:
as §1

Experiment [6] relates to Streptococcus pneumoniae. The experiment in a line: Antibacterial activity against erythromycin-susceptible Streptococcus pneumoniae by agar microdilution method. It counts as functional. A digest of the protocol: as §1
In experiment [7] the test system is Streptococcus pneumoniae. The experiment in a line: Antibacterial activity against constitutive MLS resistant Streptococcus pneumoniae by agar microdilution method. The class given is functional. A digest of the protocol:
as §1

The subject of experiment [8] is Streptococcus pneumoniae. The experiment in a line: Antibacterial activity against efflux mediated macrolide resistant Streptococcus pneumoniae by agar microdilution method. The class given is functional. In short, it runs like this: as §1
For experiment [9], the system named is Streptococcus pyogenes. The experiment in a line: Antibacterial activity against erythromycin-susceptible Streptococcus pyogenes by agar microdilution method. It counts as functional. In short, it runs like this: as §1
The subject of experiment [10] is Streptococcus pyogenes. The experiment in a line: Antibacterial activity against Streptococcus pyogenes with inducible resistance to MLS by agar microdilution method. The class given is functional. A digest of the protocol:
as §1

Experiment [11] concerns Streptococcus pyogenes. The experiment in a line: Antibacterial activity against constitutive MLS resistant Streptococcus pyogenes by agar microdilution method. It counts as functional. A digest of the protocol: as §1
Experiment [12] has as its system Streptococcus pyogenes. The experiment in a line: Antibacterial activity against efflux mediated macrolide resistant Streptococcus pyogenes by agar microdilution method. It counts as functional. A digest of the protocol: as §1
A further experiment concerns Haemophilus influenzae. The experiment in a line: Antibacterial activity against Haemophilus influenzae B0529 by agar microdilution method. It counts as functional. A digest of the protocol:
as §2

For the next experiment, the system named is Moraxella catarrhalis. The experiment in a line: Antibacterial activity against Moraxella catarrhalis by agar microdilution method. The class given is functional. In short, it runs like this:
as §2

The nature of experiment [13]: Inhibition of protein synthesis using Escherichia coli S30 extracts preincubated for 10 mins measured after 50 mins by luciferase reporter gene assay. The class given is functional. (In general: Reporter assays use an easily measured gene product as a stand-in for the process of interest.)
A short description of experiment [14]: Inhibition of Escherichia coli DNA gyrase-mediated supercoiling of relaxed pBR322 DNA.
The nature of experiment [15]: Inhibition of Escherichia coli topoisomerase 4-mediated relaxation of supercoiled pBR322 DNA.

The IC50 is the concentration that gives 50% inhibition. Read a low IC50 as greater potency.

Molecules are shown by their SMILES. Values after ≈ are worked out from the molar mass of the structure shown.

Regarding `CC[C@H]1OC(=O)[C@H](C)[C@@H](O[C@H]2C[C@@](C)(OC)[C@@H](OCCCC(=O)NCCOCCOCCNc3cc4c(=O)c(C(=O)O)cn(C5CC5)c4cc3Cl)[C@H](C)O2)[C@H](C)[C@@H](O[C@@H]2O[C@H](C)C[C@H](N(C)C)[C@H]2O)[C@](C)(O)C[C@@H](C)CN(C)[C@H](C)[C@@H](O)[C@]1(C)O`, the MIC in the experiment on Staphylococcus aureus [1] is at least 64 µg/mL; in the experiment with Staphylococcus aureus [2] it was 16 µg/mL (≈ 13 µM); in the experiment with Staphylococcus aureus [3], 64 µg/mL (≈ 52.2 µM); in the experiment on Staphylococcus aureus [4] it was 64 µg/mL (≈ 52.2 µM); against Staphylococcus aureus [5] it was 8 µg/mL (≈ 6.52 µM); with Streptococcus pneumoniae [6], at most 0.125 µg/mL. The MIC was determined as 64 µg/mL (≈ 52.2 µM) in the experiment on Streptococcus pneumoniae [7]; 0.25 µg/mL (≈ 0.204 µM) against Streptococcus pneumoniae [8]; 0.25 µg/mL (≈ 0.204 µM) with Streptococcus pyogenes [9]; 0.5 µg/mL (≈ 0.408 µM) against Streptococcus pyogenes [10]; 4 µg/mL (≈ 3.26 µM) against Streptococcus pyogenes [11]; 1 µg/mL (≈ 0.815 µM) in the experiment on Streptococcus pyogenes [12]. In addition, the MIC in the experiment on Haemophilus influenzae worked out at 8 µg/mL (≈ 6.52 µM); against Moraxella catarrhalis, 2 µg/mL (≈ 1.63 µM).

Consider `CC[C@H]1OC(=O)[C@H](C)[C@@H](O[C@H]2C[C@@](C)(OC)[C@@H](O)[C@H](C)O2)[C@H](C)[C@@H](O[C@@H]2O[C@H](C)C[C@H](N(C)C)[C@H]2O)[C@](C)(O)C[C@@H](C)CN(C)[C@H](C)[C@@H](O)[C@]1(C)O` [AZITHROMYCIN], for which the MIC against Staphylococcus aureus [1] was at least 64 µg/mL; against Staphylococcus aureus [2], 1 µg/mL (≈ 1.34 µM); against Staphylococcus aureus [3] it was above 64 µg/mL; with Staphylococcus aureus [4], above 64 µg/mL; in the experiment on Staphylococcus aureus [5], above 64 µg/mL; against Streptococcus pneumoniae [6], at most 0.125 µg/mL. For the same compound, the MIC against Streptococcus pneumoniae [7] was above 64 µg/mL; in the experiment with Streptococcus pneumoniae [8] it was 4 µg/mL (≈ 5.34 µM); against Streptococcus pyogenes [9], at most 0.125 µg/mL; with Streptococcus pyogenes [10], 8 µg/mL (≈ 10.7 µM); with Streptococcus pyogenes [11], above 64 µg/mL; against Streptococcus pyogenes [12], 1 µg/mL (≈ 1.34 µM). Also, the MIC against Haemophilus influenzae worked out at 1 µg/mL (≈ 1.34 µM); with Moraxella catarrhalis it was 0.25 µg/mL (≈ 0.334 µM).

Turning to `CC[C@H]1OC(=O)[C@H](C)[C@@H](O[C@H]2C[C@@](C)(OC)[C@@H](OCCNCCOCCNc3cc4c(=O)c(C(=O)O)cn(C5CC5)c4cc3Cl)[C@H](C)O2)[C@H](C)[C@@H](O[C@@H]2O[C@H](C)C[C@H](N(C)C)[C@H]2O)[C@](C)(O)C[C@@H](C)CN(C)[C@H](C)[C@@H](O)[C@]1(C)O`, the MIC is at least 64 µg/mL with Staphylococcus aureus [1]; at most 0.125 µg/mL with Staphylococcus aureus [2]; 0.25 µg/mL (≈ 0.219 µM) with Staphylococcus aureus [3]; 64 µg/mL (≈ 56.1 µM) against Staphylococcus aureus [4]; 0.5 µg/mL (≈ 0.438 µM) against Staphylococcus aureus [5]; at most 0.125 µg/mL against Streptococcus pneumoniae [6]. For the same compound, the MIC with Streptococcus pneumoniae [7] is 0.25 µg/mL (≈ 0.219 µM); with Streptococcus pyogenes [9], at most 0.125 µg/mL; against Streptococcus pyogenes [11] it was 1 µg/mL (≈ 0.877 µM); in the experiment on Streptococcus pyogenes [12], 0.125 µg/mL (≈ 0.11 µM); with Haemophilus influenzae it was 0.5 µg/mL (≈ 0.438 µM); against Moraxella catarrhalis it was 0.125 µg/mL (≈ 0.11 µM). For the same compound, the IC50 in [13] is 350 nM; in experiment [14], 60 µM; in experiment [15] it was 50 µM.

In the case of `CC[C@H]1OC(=O)[C@H](C)[C@@H](O[C@H]2C[C@@](C)(OC)[C@@H](OCCCC(=O)NCCNc3cc4c(cc3F)c(=O)c(C(=O)O)cn4C3CC3)[C@H](C)O2)[C@H](C)[C@@H](O[C@@H]2O[C@H](C)C[C@H](N(C)C)[C@H]2O)[C@](C)(O)C[C@@H](C)CN(C)[C@H](C)[C@@H](O)[C@]1(C)O`, the MIC against Staphylococcus aureus [1] was at least 64 µg/mL; against Staphylococcus aureus [2] it was 8 µg/mL (≈ 7.13 µM); against Staphylococcus aureus [3], 8 µg/mL (≈ 7.13 µM); against Staphylococcus aureus [4], 64 µg/mL (≈ 57 µM); with Staphylococcus aureus [5], 16 µg/mL (≈ 14.3 µM); against Streptococcus pneumoniae [6] it was 1 µg/mL (≈ 0.891 µM). The MIC amounted to 1 µg/mL (≈ 0.891 µM) against Streptococcus pneumoniae [7]; 4 µg/mL (≈ 3.56 µM) in the experiment with Streptococcus pneumoniae [8]; 1 µg/mL (≈ 0.891 µM) against Streptococcus pyogenes [9]; 1 µg/mL (≈ 0.891 µM) against Streptococcus pyogenes [10]; 16 µg/mL (≈ 14.3 µM) in the experiment with Streptococcus pyogenes [11]; 16 µg/mL (≈ 14.3 µM) against Streptococcus pyogenes [12]. Further, the MIC was 8 µg/mL (≈ 7.13 µM) in the experiment on Haemophilus influenzae and 2 µg/mL (≈ 1.78 µM) in the experiment on Moraxella catarrhalis.

In the case of `CC[C@H]1OC(=O)[C@H](C)[C@@H](O[C@H]2C[C@@](C)(OC)[C@@H](OCCNCCOCCNc3cc4c(=O)c(C(=O)O)cn(C5CC5)c4cc3Cl)[C@H](C)O2)[C@H](C)[C@@H](O[C@@H]2O[C@H](C)C[C@H](N(C)C)[C@H]2O)[C@](C)(O)C[C@@H](C)CN(C)[C@H](C)[C@H]2OC(=O)O[C@@]21C`, the MIC is 32 µg/mL (≈ 27.4 µM) in the experiment with Staphylococcus aureus [1]; at most 0.125 µg/mL in the experiment with Staphylococcus aureus [2]; 0.25 µg/mL (≈ 0.214 µM) against Staphylococcus aureus [3]; 32 µg/mL (≈ 27.4 µM) in the experiment with Staphylococcus aureus [4]; 0.25 µg/mL (≈ 0.214 µM) against Staphylococcus aureus [5]; at most 0.125 µg/mL against Streptococcus pneumoniae [6]. The MIC with Streptococcus pyogenes [9] was at most 0.125 µg/mL; with Streptococcus pyogenes [11], 0.5 µg/mL (≈ 0.429 µM); in the experiment with Haemophilus influenzae, 0.5 µg/mL (≈ 0.429 µM); against Moraxella catarrhalis, at most 0.125 µg/mL. The half-maximal inhibitory concentration (IC50) is 280 nM in experiment [13], 70 µM in [14] and 60 µM in [15].

For `CC[C@H]1OC(=O)[C@H](C)C(=O)[C@H](C)[C@@H](O[C@@H]2O[C@H](C)C[C@H](N(C)C)[C@H]2O)[C@](C)(OC)C[C@@H](C)C(=O)[C@H](C)[C@H]2N(CCCCn3cnc(-c4cccnc4)c3)C(=O)O[C@]12C` [TELITHROMYCIN], the MIC against Staphylococcus aureus [1] was at least 64 µg/mL; against Staphylococcus aureus [2], at most 0.125 µg/mL; with Staphylococcus aureus [3], 0.5 µg/mL (≈ 0.616 µM); against Staphylococcus aureus [4], above 64 µg/mL; with Staphylococcus aureus [5], 0.25 µg/mL (≈ 0.308 µM); against Streptococcus pneumoniae [6], at most 0.125 µg/mL. The MIC is 0.5 µg/mL (≈ 0.616 µM) against Streptococcus pneumoniae [8]; at most 0.125 µg/mL in the experiment on Streptococcus pyogenes [9]; 4 µg/mL (≈ 4.93 µM) with Streptococcus pyogenes [11]; 0.25 µg/mL (≈ 0.308 µM) in the experiment with Streptococcus pyogenes [12]; 1 µg/mL (≈ 1.23 µM) against Haemophilus influenzae; at most 0.125 µg/mL against Moraxella catarrhalis. Besides, the IC50 is 230 nM in experiment [13], above 50 µM in experiment [14] and above 50 µM in experiment [15].

The record behind these values is ChEMBL document CHEMBL1944570, “Discovery of 4''-ether linked azithromycin-quinolone hybrid series: influence of the central linker on the antibacterial activity” (ACS Med Chem Lett, 2011).
